Here are results for 18 compounds from ChEMBL document CHEMBL4130598, “Discovery of New Sulfonamide Carbonic Anhydrase IX Inhibitors Incorporating Nitrogenous Bases” (ACS Med Chem Lett, 2017).

Calls of active or inactive are those of the source. The rule behind the calls is not given here.

Experiment [1] deals with Carbonic anhydrase 9 (Homo sapiens, UniProt Q16790). The experiment can be described thus: Inhibition of human carbonic anhydrase 9 incubated for 15 mins by stopped flow CO2 hydrase assay.
For experiment [2], the system named is HT-29. The experiment can be described thus: Cytotoxicity in human HT-29 cells assessed as cell mortality at 30 to 300 uM incubated for 16 hrs under normoxic conditions by MTT assay. The class given is functional. On the technique in general: Tetrazolium dyes change colour on reduction, which living cells bring about.
The test system of experiment [3] is HT-29. Kind of experiment: Cytotoxicity in human HT-29 cells assessed as reduction in cell viability at 30 to 300 uM incubated for 16 hrs under hypoxic conditions by MTT assay.
Experiment [4] deals with Carbonic anhydrase 1 (Homo sapiens, UniProt P00915). Kind of experiment: Inhibition of human carbonic anhydrase 1 incubated for 15 mins by stopped flow CO2 hydrase assay.
Chain of Carbonic anhydrase 1 (P00915 whole entry): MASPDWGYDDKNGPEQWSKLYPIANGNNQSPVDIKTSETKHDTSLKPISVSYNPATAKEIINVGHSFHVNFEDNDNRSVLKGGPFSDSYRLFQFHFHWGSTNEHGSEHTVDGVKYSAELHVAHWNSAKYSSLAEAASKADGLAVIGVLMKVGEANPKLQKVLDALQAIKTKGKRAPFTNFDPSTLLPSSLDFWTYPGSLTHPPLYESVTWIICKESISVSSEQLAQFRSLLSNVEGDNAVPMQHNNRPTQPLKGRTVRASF
For experiment [5], the system named is HT-29. Kind of experiment: Cytotoxicity in human HT-29 cells assessed as reduction in cell viability at 30 to 300 uM incubated for 16 hrs under normoxic conditions by MTT assay. The experiment is classed as functional, cell-based. The gist of the method: (§1)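 HT-29 human colon cancer cells seeded at 1 × 10^4 per well and exposed to 30−300 μM for 16 or 48 h, under normoxia (20% O2) or hypoxia (0.1% O2). Viability is given relative to untreated control set at 100%, as mean ± SEM of three experiments, with significance tested against 0 μM.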

The test system of experiment [6] is HT-29. Kind of experiment: Cytotoxicity in human HT-29 cells assessed as reduction in cell viability at 30 to 300 uM incubated for 48 hrs under hypoxic conditions by MTT assay. The class given is functional. The gist of the method: as §1

Take `NS(=O)(=O)c1ccc(-n2cc(Cn3ccc(=O)[nH]c3=O)nn2)cc1`: the Ki in experiment [1] was determined as 4.8 nM.

In experiment [1], `NS(=O)(=O)c1cccc(-n2cc(Cn3ccc(=O)[nH]c3=O)nn2)c1` showed a Ki of 460 nM.

As for `CN(C)/C=N/c1ncnc2c1ncn2CC(=O)Nc1ccc(S(N)(=O)=O)cc1`, the Ki in experiment [1] came to 40 nM. This Ki is about 12-fold lower than that of the compound before.

As for `CN(C)/C=N/c1ncnc2c1ncn2CC(=O)NCCc1ccc(S(N)(=O)=O)cc1`, affinity in experiment [1] was put at a Ki of 113 nM.

Regarding `Nc1ncnc2c1ncn2CC(=O)NCCc1ccc(S(N)(=O)=O)cc1`, the Ki in experiment [1] was determined as 11.4 nM. Also, in experiment [2], the Activity was 10 - 15%. Further, in experiment [3], the result was inactive.

`Nc1ncnc2c1ncn2CC(=O)NCc1ccc(S(N)(=O)=O)cc1`: in experiment [1], the Ki turned out to be 45.2 nM.

Take `CN(C)/C=N/c1ncnc2c1ncn2CC(=O)NCc1ccc(S(N)(=O)=O)cc1`: the Ki in experiment [1] stood at 166 nM.

For the compound `NS(=O)(=O)c1ccc(O)c(NC(=O)Cn2ccc(=O)[nH]c2=O)c1`, the Ki in experiment [1] amounted to 439 nM. This Ki is about 2.6-fold higher than that of the compound before.

Regarding `NS(=O)(=O)c1cccc(NC(=O)Cn2ccc(=O)[nH]c2=O)c1`, the Ki in experiment [1] turned out to be 3120 nM. Against the preceding compound, the Ki is about 7.1-fold higher.

For the compound `NS(=O)(=O)c1ccc(CCNC(=O)Cn2ccc(=O)[nH]c2=O)cc1`, the Ki in experiment [1] is 46 nM.

For `Nc1ncnc2c1ncn2CC(=O)Nc1cccc(S(N)(=O)=O)c1`, the Ki in experiment [1] was 428 nM; in experiment [4] it was more than 10000 nM.

Take `Nc1ncnc2c1ncn2CCOc1ccc(S(N)(=O)=O)cc1`: in experiment [5], the outcome was Active. For the same compound, the Activity in experiment [6] is listed as 25 - 30%; in experiment [2], 10 - 15%. In addition, in experiment [1], the Ki was determined as 29.9 nM. Further, the result in experiment [3] was inactive.

On to `NS(=O)(=O)c1ccc(NC(=O)Cn2ccc(=O)[nH]c2=O)cc1`, for which the outcome in experiment [5] was Active. Besides, the Activity in experiment [6] is given as 25 - 30%. The same compound came in with a Ki in experiment [1] of 25.7 nM. The result in experiment [3] was inactive.

As for `CN(C)/C=N/c1ncnc2c1ncn2CC(=O)Nc1cccc(S(N)(=O)=O)c1`, the Ki in experiment [1] was 2810 nM; in experiment [4], more than 10000 nM.

In turn, `NS(=O)(=O)c1ccc(CNC(=O)Cn2ccc(=O)[nH]c2=O)cc1` showed a Ki in experiment [1] of 405 nM.

On to `Nc1ncnc2c1ncn2Cc1cn(-c2ccc(S(N)(=O)=O)cc2)nn1`, for which the Ki in experiment [1] stood at 1.9 nM.

Take `Nc1ncnc2c1ncn2CC(=O)Nc1ccc(S(N)(=O)=O)cc1`: the outcome in experiment [5] and in experiment [3] was Active. The Activity in experiment [6] is listed as 25 - 30%; in experiment [2], 10 - 15%. In experiment [1], the Ki came to 16.9 nM.

For the compound `Nc1ncnc2c1ncn2Cc1cn(-c2cccc(S(N)(=O)=O)c2)nn1`, the Ki is 1310 nM in experiment [1] and more than 10000 nM in experiment [4].

What is called Ki is the dissociation constant of the complex between target and ligand, obtained from inhibition or displacement.
